The record followed here is ChEMBL document CHEMBL4834405, “Structure-Based Design of High-Affinity Macrocyclic FKBP51 Inhibitors” (J Med Chem, 2021).

In general, Kd refers to the constant that tells how readily two partners part at equilibrium.

In experiment [1] the target is T1, Peptidyl-prolyl cis-trans isomerase FKBP4 (Homo sapiens, UniProt Q02790).
T1 sequence (Q02790 whole entry): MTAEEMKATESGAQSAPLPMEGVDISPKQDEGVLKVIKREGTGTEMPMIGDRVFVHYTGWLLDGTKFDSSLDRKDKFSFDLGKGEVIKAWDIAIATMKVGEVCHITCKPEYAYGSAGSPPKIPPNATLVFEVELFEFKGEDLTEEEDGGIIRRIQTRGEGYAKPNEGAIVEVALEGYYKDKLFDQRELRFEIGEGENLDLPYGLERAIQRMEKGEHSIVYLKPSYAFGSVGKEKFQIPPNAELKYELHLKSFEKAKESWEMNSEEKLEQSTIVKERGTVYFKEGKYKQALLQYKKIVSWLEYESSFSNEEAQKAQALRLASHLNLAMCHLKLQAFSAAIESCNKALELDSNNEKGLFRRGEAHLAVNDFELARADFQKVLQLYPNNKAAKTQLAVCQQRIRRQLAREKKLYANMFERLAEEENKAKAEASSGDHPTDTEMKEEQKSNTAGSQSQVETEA
In words: Displacement of fluorescent tracer 5-(3-(4-((1S,5S,6S)-10-(3,5-dichlorophenylsulfonyl)-2-oxo-3-(pyridin-3-ylmethyl)-3,10-diazabicyclo[4.3.1]decan-5-yl)-1H-1,2,3-triazol-1-yl)propylcarbamoyl)-2-(6-(dimethylamino)-3-(dimethyliminio)-3H-xanthen-9-yl)benzoate from recombinant full length C-terminal FLAG-tagged FKBP52 (unknown origin) expressed in Escherichia coli BL21 (DE3) cells incubated for 30 mins by fluorescence polarisation competition binding assay. The gist of the method:
(§1)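 Competitive FP in 150 mM NaCl, 20 mM HEPES pH 8.0, 0.002% Triton X-100. Ligand 1:1 serially diluted in DMSO and premixed with fluorescent tracer, tracer working solution 11.9 nM (FKBP12.6, 51FK1, 52FK1) or 5.95 nM (FKBP12) before final 10-fold dilution into protein. 30 min at room temperature, read at ex/em 535/590 nm. Weighted SD from at least two independent runs.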
(In general: Fluorescence polarisation rises when a labelled molecule tumbles more slowly, as on binding a larger partner.)

Experiment [2] deals with Peptidyl-prolyl cis-trans isomerase FKBP1A (Homo sapiens, UniProt P62942). As to the kind of experiment: Displacement of fluorescent tracer 5-(3-(4-((1S,5S,6S)-10-(3,5-dichlorophenylsulfonyl)-2-oxo-3-(pyridin-3-ylmethyl)-3,10-diazabicyclo[4.3.1]decan-5-yl)-1H-1,2,3-triazol-1-yl)propylcarbamoyl)-2-(6-(dimethylamino)-3-(dimethyliminio)-3H-xanthen-9-yl)benzoate from recombinant full length C-terminal FLAG-tagged FKBP12 (unknown origin) expressed in Escherichia coli BL21 ([…]) cells incubated for 30 mins by fluorescence polarisation competition binding assay. The method in brief: as §1

For experiment [3], the target named is Peptidyl-prolyl cis-trans isomerase FKBP1B (Homo sapiens, UniProt P68106). In words: Displacement of fluorescent tracer 5-(3-(4-((1S,5S,6S)-10-(3,5-dichlorophenylsulfonyl)-2-oxo-3-(pyridin-3-ylmethyl)-3,10-diazabicyclo[4.3.1]decan-5-yl)-1H-1,2,3-triazol-1-yl)propylcarbamoyl)-2-(6-(dimethylamino)-3-(dimethyliminio)-3H-xanthen-9-yl)benzoate from recombinant full length C-terminal FLAG-tagged FKBP12.6 (unknown origin) expressed in Escherichia coli BL21 (DE3) cells incubated for 30 mins by fluorescence polarisation competition assay. The gist of the method: as §1

Experiment [4] can be described thus: (§2) Selectivity ratio of Kd for displacement of fluorescent tracer 5-(3-(4-((1S,5S,6S)-10-(3,5-dichlorophenylsulfonyl)-2-oxo-3-(pyridin-3-ylmethyl)-3,10-diazabicyclo[4.3.1]decan-5-yl)-1H-1,2,3-triazol-1-yl)propylcarbamoyl)-2-(6-(dimethylamino)-3-(dimethyliminio)-3H-xanthen-9-yl)benzoate from recombinant full length C-terminal FLAG-tagged FKBP52 (unknown origin) to Kd for displacement of fluorescent tracer 5-(3-(4-((1S,5S,6S)-10-(3,5-dichlorophenylsulfonyl)-2-oxo-3-(pyridin-3-ylmethyl)-3,10-diazabicyclo[4.3.1]decan-5-yl)-1H-1,2,3-triazol-1-yl)propylcarbamoyl)-2-(6-(dimethylamino)-3-(dimethyliminio)-3H-xanthen-9-yl)benzoate from recombinant full length C-terminal FLAG-tagged FKBP51 (unknown origin).

Experiment [5] can be described thus: as §2, with “FJBP12” for “FKBP52 (unknown origin)”.
Experiment [6] is described as follows: as §2, with “FKBP12.6” for “FKBP52”.
Experiment [7] addresses T2, Peptidyl-prolyl cis-trans isomerase FKBP5 (Homo sapiens, UniProt Q13451).
T2 sequence (Q13451 whole entry): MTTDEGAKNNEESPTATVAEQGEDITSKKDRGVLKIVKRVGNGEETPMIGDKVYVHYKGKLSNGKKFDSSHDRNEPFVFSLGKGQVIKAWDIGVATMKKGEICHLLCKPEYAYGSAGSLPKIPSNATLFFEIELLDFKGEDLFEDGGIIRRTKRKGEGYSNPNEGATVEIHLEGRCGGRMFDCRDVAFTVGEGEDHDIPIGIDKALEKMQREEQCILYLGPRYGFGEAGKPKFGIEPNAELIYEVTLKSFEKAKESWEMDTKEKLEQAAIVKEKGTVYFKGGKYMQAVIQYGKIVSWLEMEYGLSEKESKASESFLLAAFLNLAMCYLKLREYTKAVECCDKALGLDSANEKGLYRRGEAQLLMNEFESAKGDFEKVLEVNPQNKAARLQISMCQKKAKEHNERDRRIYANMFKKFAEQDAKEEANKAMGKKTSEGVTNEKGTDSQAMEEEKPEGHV
In words: Displacement of fluorescent tracer 5-(3-(4-((1S,5S,6S)-10-(3,5-dichlorophenylsulfonyl)-2-oxo-3-(pyridin-3-ylmethyl)-3,10-diazabicyclo[4.3.1]decan-5-yl)-1H-1,2,3-triazol-1-yl)propylcarbamoyl)-2-(6-(dimethylamino)-3-(dimethyliminio)-3H-xanthen-9-yl)benzoate from recombinant full length C-terminal FLAG-tagged FKBP51 (unknown origin) expressed in Escherichia coli BL21 (DE3) cells incubated for 30 mins by fluorescence polarisation competition binding assay.

Chain of Peptidyl-prolyl cis-trans isomerase FKBP1B (P68106 whole entry): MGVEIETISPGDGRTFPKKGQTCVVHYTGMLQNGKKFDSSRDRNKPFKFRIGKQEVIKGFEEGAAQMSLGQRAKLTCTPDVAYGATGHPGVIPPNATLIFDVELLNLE
Chain of Peptidyl-prolyl cis-trans isomerase FKBP1A (P62942 whole entry): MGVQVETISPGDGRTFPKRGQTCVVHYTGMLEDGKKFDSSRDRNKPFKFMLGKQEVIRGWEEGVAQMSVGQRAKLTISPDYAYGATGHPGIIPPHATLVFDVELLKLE

As to `COc1ccc(CC[C@H]2OC(=O)[C@@H]3CCCCN3C(=O)[C@@H](C3CCCCC3)c3cc(OC)c(OC)c(c3)OCCCOc3cccc2c3)cc1OC`, the Kd is 13200 nM in experiment [1], 295 nM in experiment [2], 94 nM in experiment [3] and 70 nM in experiment [7]. For the same compound, the Selectivity ratio in experiment [4] was more than 188; in experiment [5], 4.2; in experiment [6], 1.3.

In the case of `COc1ccc(CC[C@H]2OC(=O)[C@@H]3CCCCN3C(=O)[C@@H](C3CCCCC3)c3cc(OC)c(c(OC)c3)OC/C=C\COc3cccc2c3)cc1OC`, the Kd is more than 10000 nM in experiment [1], 815 nM in experiment [2], 658 nM in experiment [3] and 67 nM in experiment [7]. For the same compound, the Selectivity ratio is more than 149 in experiment [4], 12.2 in experiment [5] and 9.8 in experiment [6].

On to `COc1ccc(CC[C@H]2OC(=O)[C@@H]3CCCCN3C(=O)[C@@H](C3CCCCC3)c3cc(OC)c(c(OC)c3)OCC(O)C(O)COc3cccc2c3)cc1OC` (mixture of isomers), for which the Kd came to 795 nM in experiment [1], 79 nM in experiment [2], 85 nM in experiment [3] and 12 nM in experiment [7]. Also, the Selectivity ratio amounted to 66.2 in experiment [4], 6.5 in experiment [5] and 7 in experiment [6].

In the case of `COc1ccc(CC[C@H]2OC(=O)[C@@H]3CCCCN3C(=O)[C@@H](C3CCCCC3)c3cc(OC)c(OC)c(c3)OCCCOCCCCOc3cccc2c3)cc1OC`, the Kd in experiment [1] is more than 10000 nM; in experiment [2], 354 nM; in experiment [3], 227 nM; in experiment [7], 103 nM. In addition, the values for the Selectivity ratio in experiment [4], in experiment [5] and in experiment [6] were more than 97, 3.4 and 2.2, respectively.

With `COc1cccc([C@@H](CCc2ccc(OC)c(OC)c2)OC(=O)[C@@H]2CCCCN2C(=O)[C@H](c2cc(OC)c(OC)c(OC)c2)C2CCCCC2)c1`, the equilibrium dissociation constant (Kd) in experiment [1] was more than 10000 nM; in experiment [2], 263 nM; in experiment [3] it was 203 nM; in experiment [7], 83 nM.

Consider `COc1ccc(CC[C@H]2OC(=O)[C@@H]3CCCCN3C(=O)[C@@H](C3CCCCC3)c3cc(OC)c(c(OC)c3)OCCCCOc3cccc2c3)cc1OC`, for which the equilibrium dissociation constant (Kd) in experiment [1] was more than 10000 nM; in experiment [2] it was 584 nM; in experiment [3], 383 nM; in experiment [7], 89 nM. Moreover, the Selectivity ratio in experiment [4] is more than 112; in experiment [5], 6.6; in experiment [6], 4.3.

As to `COc1ccc(CC[C@H]2OC(=O)[C@@H]3CCCCN3C(=O)[C@@H](C3CCCCC3)c3cc(OC)c(OC)c(c3)OCC/C=C/COc3cccc2c3)cc1OC`, the Kd in experiment [1] is more than 10000 nM; in experiment [2], 588 nM; in experiment [3], 709 nM; in experiment [7], 113 nM. In addition, the figures for the Selectivity ratio in experiment [4], in experiment [5] and in experiment [6] were more than 89, 5.2 and 6.3, respectively.

With `COc1ccc(CC[C@H]2OC(=O)[C@@H]3CCCCN3C(=O)[C@@H](C3CCCCC3)c3cc(OC)c(c(OC)c3)OCCOC/C=C/COc3cccc2c3)cc1OC`, the Kd in experiment [1] was more than 10000 nM; in experiment [2] it was 1010 nM; in experiment [3] it was 715 nM.

For `COc1ccc(CC[C@H]2OC(=O)[C@@H]3CCCCN3C(=O)[C@@H](C3CCCCC3)c3cc(OC)c(OC)c(c3)OCCOCC(=O)CCOc3cccc2c3)cc1OC`, the dissociation constant (Kd) is 3880 nM in experiment [1], 62 nM in experiment [2], 53 nM in experiment [3] and 28 nM in experiment [7]. Moreover, the values for the Selectivity ratio in experiment [4], in experiment [5] and in experiment [6] were 138, 2.2 and 1.9, respectively.

For `COc1ccc(CC[C@H]2OC(=O)[C@@H]3CCCCN3C(=O)[C@@H](C3CCCCC3)c3cc(OC)c(c(OC)c3)OCCCCCOc3cccc2c3)cc1OC`, the dissociation constant Kd in experiment [1] is more than 10000 nM; in experiment [2] it was 1490 nM; in experiment [3] it was 849 nM; in experiment [7] it was 119 nM. Further, the figures for the Selectivity ratio in experiment [4], in experiment [5] and in experiment [6] were more than 84, 12.5 and 7.1, respectively.

`COc1ccc(CC[C@H]2OC(=O)[C@@H]3CCCCN3C(=O)[C@@H](C3CCCCC3)c3cc(OC)c(c(OC)c3)OCCCOc3cccc2c3)cc1OC`: the Kd in experiment [1] was more than 10000 nM; in experiment [2], 744 nM; in experiment [3] it was 446 nM; in experiment [7] it was 70 nM. In addition, the figures for the Selectivity ratio in experiment [4], in experiment [5] and in experiment [6] were more than 142, 10.6 and 6.3, respectively.

As for `COc1ccc(CC[C@H]2OC(=O)[C@@H]3CCCCN3C(=O)[C@@H](C3CCCCC3)c3cc(OC)c(OC)c(c3)OC/C=C/COc3cccc2c3)cc1OC`, the dissociation constant Kd amounted to 5390 nM in experiment [1], 212 nM in experiment [2], 216 nM in experiment [3] and 108 nM in experiment [7]. The Selectivity ratio was 49.9 in experiment [4], 1.9 in experiment [5] and 2 in experiment [6].

As for `COc1ccc(CC[C@H]2OC(=O)[C@@H]3CCCCN3C(=O)[C@@H](C3CCCCC3)c3cc(OC)c(c(OC)c3)OCCC(=O)COc3cccc2c3)cc1OC`, the Kd in experiment [1] stood at 4670 nM; in experiment [2] it was 86 nM; in experiment [3] it was 38 nM; in experiment [7], 11 nM. Moreover, the results for the Selectivity ratio in experiment [4], in experiment [5] and in experiment [6] were 425, 7.8 and 3.4, respectively.

In the case of `COc1ccc(CC[C@H]2OC(=O)[C@@H]3CCCCN3C(=O)[C@@H](C3CCCCC3)c3cc(OC)c(OC)c(c3)OCCOC/C=C\COc3cccc2c3)cc1OC`, the Kd was more than 10000 nM in experiment [1], 345 nM in experiment [2], 301 nM in experiment [3] and 137 nM in experiment [7]. Also, the Selectivity ratio in experiment [4] was more than 73; in experiment [5], 2.5; in experiment [6] it was 2.2.

Regarding `COc1ccc(CC[C@H]2OC(=O)[C@@H]3CCCCN3C(=O)[C@@H](C3CCCCC3)c3cc(OC)c(c(OC)c3)OCCOC/C=C\COc3cccc2c3)cc1OC`, the Kd in experiment [1] is more than 10000 nM; in experiment [2], 798 nM; in experiment [3], 344 nM.
